These results are taken from ChEMBL document CHEMBL1123812, “Pyrroloisoquinoline antidepressants. 2. In-depth exploration of structure-activity relationships” (J Med Chem, 1987).

Active and inactive are the calls of the source.

The species named for assay [1] is Mus musculus. Kind of assay: Gross behavioral effects ascertained in mice; W indicates weak stimulant or depressant activity of little significance. Type of assay: functional, organism-based. Summed up:
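Male Swiss Webster mice, 18–24 g, three per dose, given ip doses of 1, 3, 10, 30, 100 and 300 mg/kg. Observed for gross behavior and held for 4 days. Scored as weak (W), stimulant (S), depressant (D) or convulsant (C).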

For the next assay, the species on record is Rattus norvegicus. The assay can be described thus: Inhibition of GABA uptake at 1 uM concentration. Type of assay: functional.
Assay [2] concerns the target Adrenergic receptor alpha-2 (Rattus norvegicus) (UniProt P22086+P19328+P22909). The assay can be described thus: Binding affinity towards alpha-2 adrenergic receptor at 1.0 uM concentration. Format: protein assay.
In assay [3] the target is Muscarinic acetylcholine receptor (Rattus norvegicus) (UniProt P08482+P08483+P08485+P08911+P10980). Kind of assay: Binding affinity towards Muscarinic acetylcholine receptor at 1.0 uM concentration. Format: protein assay.
Assay [4] deals with D(1A) dopamine receptor (Rattus norvegicus) (UniProt P18901). The assay can be described thus: Binding affinity towards Dopamine receptor D1 at 1.0 uM concentration. An outline of the steps:
(§1)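 Rat brain crude synaptic membranes in 20 mM NaHEPES pH 7.5. Ligands: α1 cortex […] 0.4 nM, nonspecific with (-)-NE 100 μM, 30 min at 25 °C. […] D2 striatum [3H]spiperone 0.05 nM with (+)-butaclamol 1 μM, 45 min at 37 °C. S1 cortex [3H]5-HT 1 nM plus glutathione and MgCl2, with 5-HT 10 μM, 20 min at 37 °C. […] Samples filtered on GF/B and counted.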

Assay [5] deals with Serotonin 1 (5-HT1) receptor (Rattus norvegicus, UniProt P28564+P30940+P19327+P28565). Kind of assay: Binding affinity towards serotonin S1 receptor. Format: protein assay. Summed up:
as §1

Another assay has as its target D(2) dopamine receptor (Rattus norvegicus, UniProt P61169). The assay can be described thus: Binding affinity towards Dopamine receptor D2.
The target in assay [6] is T1, Adrenergic receptor alpha-2 (Rattus norvegicus, UniProt P22086+P19328+P22909).
T1 sequence (P22086 whole entry): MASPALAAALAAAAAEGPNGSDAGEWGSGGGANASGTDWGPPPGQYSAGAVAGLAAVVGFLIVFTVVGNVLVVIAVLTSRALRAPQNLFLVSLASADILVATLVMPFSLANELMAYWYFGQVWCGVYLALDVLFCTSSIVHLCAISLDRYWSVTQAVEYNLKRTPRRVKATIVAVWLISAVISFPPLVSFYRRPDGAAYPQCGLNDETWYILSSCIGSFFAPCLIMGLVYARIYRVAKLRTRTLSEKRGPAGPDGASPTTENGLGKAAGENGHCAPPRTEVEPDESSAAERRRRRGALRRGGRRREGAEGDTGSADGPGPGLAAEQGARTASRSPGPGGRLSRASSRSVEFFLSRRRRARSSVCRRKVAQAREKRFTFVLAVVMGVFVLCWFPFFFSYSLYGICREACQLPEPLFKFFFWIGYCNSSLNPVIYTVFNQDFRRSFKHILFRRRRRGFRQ
T1 sequence (P19328 whole entry): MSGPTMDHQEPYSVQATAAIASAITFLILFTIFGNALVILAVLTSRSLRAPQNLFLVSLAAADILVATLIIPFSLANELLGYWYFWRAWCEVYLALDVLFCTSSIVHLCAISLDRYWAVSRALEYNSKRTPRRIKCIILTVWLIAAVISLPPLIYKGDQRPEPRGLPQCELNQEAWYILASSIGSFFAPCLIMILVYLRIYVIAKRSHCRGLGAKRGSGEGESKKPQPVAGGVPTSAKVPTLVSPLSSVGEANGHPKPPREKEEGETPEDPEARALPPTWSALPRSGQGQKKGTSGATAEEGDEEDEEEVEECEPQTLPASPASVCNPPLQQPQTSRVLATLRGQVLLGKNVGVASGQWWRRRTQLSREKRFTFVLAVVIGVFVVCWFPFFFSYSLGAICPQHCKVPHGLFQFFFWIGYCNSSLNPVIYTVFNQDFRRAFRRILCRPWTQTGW
T1 sequence (P22909 whole entry): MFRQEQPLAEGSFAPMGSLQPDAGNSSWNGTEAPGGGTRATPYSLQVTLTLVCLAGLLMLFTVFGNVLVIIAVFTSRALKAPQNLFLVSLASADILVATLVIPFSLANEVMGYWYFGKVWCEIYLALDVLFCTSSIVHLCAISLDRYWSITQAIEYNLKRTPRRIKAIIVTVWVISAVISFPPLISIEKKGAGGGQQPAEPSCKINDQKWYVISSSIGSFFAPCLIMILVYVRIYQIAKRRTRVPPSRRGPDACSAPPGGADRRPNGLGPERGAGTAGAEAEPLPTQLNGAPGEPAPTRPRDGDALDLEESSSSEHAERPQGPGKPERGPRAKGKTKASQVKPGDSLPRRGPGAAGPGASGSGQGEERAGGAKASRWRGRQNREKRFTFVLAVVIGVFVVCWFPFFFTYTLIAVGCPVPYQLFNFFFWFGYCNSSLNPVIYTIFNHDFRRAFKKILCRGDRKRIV
The assay can be described thus: Binding affinity towards alpha-2 adrenergic receptor. Type of assay: protein assay.

The species entered for assay [7] is Mus musculus. Kind of assay: Antagonism of tetrabenazine (TBZ)-induced depression in mice measured for ptosis. Format: functional. Summed up:
(§2)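 Nonfasted male Swiss Webster mice, 18–24 g, ten per dose level and in saline controls. Test compound given ip 30 min before tetrabenazine 32 mg/kg ip; dose expressed as free base. Motor activity and ptosis scored. Control response ≤90% corrected by Abbott's formula.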

Assay [8] is filed under the species Mus musculus. The assay can be described thus: Antagonism of tetrabenazine (TBZ)-induced depression measured in mice by motor activity. Type of assay: functional. Summed up:
as §2

Assay [9] concerns the target T2, Adrenergic receptor alpha-1 (Rattus norvegicus, UniProt P15823+P23944+P43140).
T2 sequence (P15823 whole entry): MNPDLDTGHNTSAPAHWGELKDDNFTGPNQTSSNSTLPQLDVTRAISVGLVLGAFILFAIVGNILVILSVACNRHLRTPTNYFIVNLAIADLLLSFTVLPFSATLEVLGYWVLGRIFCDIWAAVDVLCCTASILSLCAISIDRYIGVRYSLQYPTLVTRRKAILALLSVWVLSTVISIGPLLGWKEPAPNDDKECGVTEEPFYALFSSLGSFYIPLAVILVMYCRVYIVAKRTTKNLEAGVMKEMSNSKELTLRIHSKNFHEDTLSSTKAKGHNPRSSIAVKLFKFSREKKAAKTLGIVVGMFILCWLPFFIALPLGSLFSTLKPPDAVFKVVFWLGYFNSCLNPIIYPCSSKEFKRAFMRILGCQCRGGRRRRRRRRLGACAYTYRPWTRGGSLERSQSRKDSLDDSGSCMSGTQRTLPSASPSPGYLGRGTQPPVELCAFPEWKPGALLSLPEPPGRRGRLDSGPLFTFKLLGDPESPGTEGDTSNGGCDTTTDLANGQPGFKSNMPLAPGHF
T2 sequence (P23944 whole entry): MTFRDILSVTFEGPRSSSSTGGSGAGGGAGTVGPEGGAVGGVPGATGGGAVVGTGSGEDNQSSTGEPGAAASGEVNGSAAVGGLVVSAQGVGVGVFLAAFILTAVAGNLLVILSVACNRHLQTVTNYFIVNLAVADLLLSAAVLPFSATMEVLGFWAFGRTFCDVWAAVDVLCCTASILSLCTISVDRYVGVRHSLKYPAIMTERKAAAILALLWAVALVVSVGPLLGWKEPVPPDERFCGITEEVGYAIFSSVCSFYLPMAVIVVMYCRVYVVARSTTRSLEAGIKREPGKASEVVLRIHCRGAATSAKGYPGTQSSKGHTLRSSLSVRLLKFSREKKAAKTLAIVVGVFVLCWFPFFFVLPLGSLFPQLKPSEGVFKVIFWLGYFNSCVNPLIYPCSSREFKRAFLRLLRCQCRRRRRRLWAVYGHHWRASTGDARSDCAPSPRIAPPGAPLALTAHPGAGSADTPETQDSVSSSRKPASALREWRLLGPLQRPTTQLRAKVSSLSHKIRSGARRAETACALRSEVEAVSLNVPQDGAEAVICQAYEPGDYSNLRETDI
T2 sequence (P43140 whole entry): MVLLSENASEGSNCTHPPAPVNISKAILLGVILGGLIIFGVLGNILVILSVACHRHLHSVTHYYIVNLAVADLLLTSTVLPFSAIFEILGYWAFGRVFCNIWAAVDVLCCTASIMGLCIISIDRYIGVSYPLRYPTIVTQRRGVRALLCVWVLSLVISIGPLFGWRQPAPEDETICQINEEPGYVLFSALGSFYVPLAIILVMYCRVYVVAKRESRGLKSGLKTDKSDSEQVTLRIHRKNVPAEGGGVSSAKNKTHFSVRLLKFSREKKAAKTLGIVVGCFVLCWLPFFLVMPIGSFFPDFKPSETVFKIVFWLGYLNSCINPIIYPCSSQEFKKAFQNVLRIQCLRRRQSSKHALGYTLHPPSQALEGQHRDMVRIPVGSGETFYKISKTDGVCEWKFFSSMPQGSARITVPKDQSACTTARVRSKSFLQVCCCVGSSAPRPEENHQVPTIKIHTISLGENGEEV
The assay can be described thus: Binding affinity towards alpha-1 adrenergic receptor. Format: protein assay.

The test system of assay [10] is Mus musculus. The assay can be described thus: (§3) Ability to antagonise intraperitoneal dose; inactive (<10% antagonism) at 30 mgjkg is represented as I-30. Format: functional, organism-based. Summed up: (§4)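 Swiss Webster male albino mice, nonfasted, 18–24 g, 10 per dose and in saline control. Compound given ip 30 min before TBZ 32 mg/kg ip. Motor activity and ptosis scored. Response corrected by Abbott's formula when control response was 90% or less. Doses expressed as free base.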

Assay [11] relates to Mus musculus. Described as §3. Type of assay: functional, organism-based. Summed up:
as §4
This is another data set of the same source.

Assay [12] addresses Sodium-dependent dopamine transporter (Rattus norvegicus, UniProt P23977). The assay can be described thus: Inhibition of the uptake of tritiated dopamine (DA) in rat synaptosomes. Type of assay: subcellular, Brain.
The target in assay [13] is Norepinephrine transporter (Rattus norvegicus, UniProt Q9WTR4). Kind of assay: Inhibition of uptake of tritiated norepinephrine (NE) in rat synaptosomes. Type of assay: subcellular, Brain.
Norepinephrine transporter, sequence (Q9WTR4 whole entry): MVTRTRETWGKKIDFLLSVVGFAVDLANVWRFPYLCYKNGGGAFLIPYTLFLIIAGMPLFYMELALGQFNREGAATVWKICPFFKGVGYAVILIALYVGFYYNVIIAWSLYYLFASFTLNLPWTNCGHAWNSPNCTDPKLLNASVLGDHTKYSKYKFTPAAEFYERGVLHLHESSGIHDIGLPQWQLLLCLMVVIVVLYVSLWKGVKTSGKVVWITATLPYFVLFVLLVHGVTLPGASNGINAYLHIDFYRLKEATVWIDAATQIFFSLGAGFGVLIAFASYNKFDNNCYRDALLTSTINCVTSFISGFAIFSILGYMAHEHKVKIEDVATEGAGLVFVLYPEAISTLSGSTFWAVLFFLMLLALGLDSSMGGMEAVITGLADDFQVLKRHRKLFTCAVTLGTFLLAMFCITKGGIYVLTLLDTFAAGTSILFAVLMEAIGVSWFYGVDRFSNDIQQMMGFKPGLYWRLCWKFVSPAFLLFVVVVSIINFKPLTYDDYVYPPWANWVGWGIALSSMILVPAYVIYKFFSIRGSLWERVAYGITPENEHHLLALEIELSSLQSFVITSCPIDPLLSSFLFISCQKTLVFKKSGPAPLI

D(2) dopamine receptor, sequence (P61169 whole entry): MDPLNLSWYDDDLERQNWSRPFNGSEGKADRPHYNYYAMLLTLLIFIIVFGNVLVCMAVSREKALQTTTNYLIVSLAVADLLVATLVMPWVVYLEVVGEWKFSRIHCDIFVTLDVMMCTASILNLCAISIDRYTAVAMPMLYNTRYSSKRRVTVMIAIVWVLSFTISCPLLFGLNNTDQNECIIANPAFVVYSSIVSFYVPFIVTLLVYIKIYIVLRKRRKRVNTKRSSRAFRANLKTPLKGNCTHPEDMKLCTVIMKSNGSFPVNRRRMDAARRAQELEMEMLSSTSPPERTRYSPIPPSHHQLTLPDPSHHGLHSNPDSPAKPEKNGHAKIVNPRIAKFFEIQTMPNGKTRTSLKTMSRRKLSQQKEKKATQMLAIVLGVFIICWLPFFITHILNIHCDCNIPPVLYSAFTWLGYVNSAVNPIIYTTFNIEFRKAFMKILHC
D(1A) dopamine receptor (Rattus norvegicus), sequence (P18901 whole entry): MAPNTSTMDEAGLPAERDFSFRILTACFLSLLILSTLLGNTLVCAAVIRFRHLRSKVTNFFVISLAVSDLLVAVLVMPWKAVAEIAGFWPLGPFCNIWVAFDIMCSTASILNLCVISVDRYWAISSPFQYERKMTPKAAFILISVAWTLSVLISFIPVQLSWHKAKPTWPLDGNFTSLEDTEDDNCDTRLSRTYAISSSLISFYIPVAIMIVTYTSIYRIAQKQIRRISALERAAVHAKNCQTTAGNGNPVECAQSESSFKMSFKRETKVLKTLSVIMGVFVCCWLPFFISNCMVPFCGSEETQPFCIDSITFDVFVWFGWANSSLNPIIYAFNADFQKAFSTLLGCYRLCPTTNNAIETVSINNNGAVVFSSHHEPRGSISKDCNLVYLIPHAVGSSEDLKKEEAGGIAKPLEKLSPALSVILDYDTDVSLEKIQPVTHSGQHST
Sodium-dependent dopamine transporter, sequence (P23977 whole entry): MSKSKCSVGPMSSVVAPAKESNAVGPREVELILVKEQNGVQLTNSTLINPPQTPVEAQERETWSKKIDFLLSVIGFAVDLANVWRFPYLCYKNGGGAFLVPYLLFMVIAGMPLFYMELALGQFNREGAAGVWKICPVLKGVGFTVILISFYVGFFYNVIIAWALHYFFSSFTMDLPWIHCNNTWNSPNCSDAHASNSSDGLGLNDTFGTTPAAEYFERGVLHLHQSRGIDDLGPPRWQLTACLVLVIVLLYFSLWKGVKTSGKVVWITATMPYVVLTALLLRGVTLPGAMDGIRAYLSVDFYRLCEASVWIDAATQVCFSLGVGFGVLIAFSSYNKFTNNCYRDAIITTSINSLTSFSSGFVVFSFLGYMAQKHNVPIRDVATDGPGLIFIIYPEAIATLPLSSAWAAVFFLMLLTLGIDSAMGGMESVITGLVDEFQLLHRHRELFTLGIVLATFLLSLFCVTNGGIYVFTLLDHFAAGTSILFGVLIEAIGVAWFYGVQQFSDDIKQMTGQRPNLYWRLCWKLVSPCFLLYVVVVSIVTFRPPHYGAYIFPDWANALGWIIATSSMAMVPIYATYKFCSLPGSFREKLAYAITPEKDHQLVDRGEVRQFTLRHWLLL

Usually inhibition stands for the share of the control response that was lost under treatment. High values mean a response far below the control, low ones a response near the control. For `Clc1ccccc1[C@@H]1CN2CCC[C@@H]2c2ccccc21` (stereo in doubt; 24b), in the assay filed under Mus musculus [1], the behavior entry is given as “Partial stimulant”. The inhibition in the assay filed under Rattus norvegicus turned out to be 16%; in [2], 12%; in assay [3], 6%.
Consider `FC(F)(F)c1cccc([C@@H]2CN3CCC[C@@H]3c3ccccc32)c1` (stereo in doubt; 37b), for which the behavior result in the assay filed under Mus musculus [1] was “Partial stimulant”. Moreover, the inhibition in the assay filed under Rattus norvegicus was 16%; in [4], 17%; in assay [2] it was 7%; in assay [3] it was 1%.
Broadly, the Ki is the dissociation constant of the complex between target and ligand, obtained from inhibition or displacement. Read a low Ki as higher affinity. Regarding `CN(C)CCCN1c2ccccc2CCc2ccc(Cl)cc21` [CLOMIPRAMINE], the Ki was 5000 nM in [5], 56 nM at D(2) dopamine receptor and 51 nM in [6].
What is called ED50 is the dose that gives a 50% effect, or the effect in half of the subjects. Regarding `c1ccc([C@@H]2CN3CCC[C@@H]3c3ccccc32)cc1` (stereo in doubt; 7b), the Ki in [5] is greater than 10000 nM; on D(2) dopamine receptor it was 875 nM; in [6] it was 750 nM; in assay [9], 172 nM. Besides, the ED50 is 0.07 mg/kg in the assay listed under Mus musculus [7] and 0.34 mg/kg in the assay filed under Mus musculus [8].
`c1ccc([C@@H]2CN3CC[C@H]3c3ccccc32)cc1`: the ED50 entry with Mus musculus [10] and with Mus musculus [11] was “inactive” in each case. In addition, the Ki came out at 1620 nM in assay [12] and 866 nM in assay [13].
